Screening results: PubChem, several laboratories
This is a sample that favours compounds with a hit; in the whole collection about 4.5% have one here.
MrgX1 antagonist: antagonists of human MrgX1 receptor, primary screen, HEK293 cells, Fluo-4 calcium flux | Mas-related G-protein coupled receptor member X1 (Homo sapiens), Q96LB2 | BAM8-22 antagonism; stronger effect = lower value | B-score at 10 µM | 310,000 tested, 1.3% active;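 active = calcium-response B-score plate-corrected more than 3 library SD below zero, starting fluorescence within 5 deviations, no agonist response on first addition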;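 note: peak minus trough fluorescence over baseline after final BAM8-22 challenge near maximal dose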
Target sequence (Q96LB2 whole entry, looked up): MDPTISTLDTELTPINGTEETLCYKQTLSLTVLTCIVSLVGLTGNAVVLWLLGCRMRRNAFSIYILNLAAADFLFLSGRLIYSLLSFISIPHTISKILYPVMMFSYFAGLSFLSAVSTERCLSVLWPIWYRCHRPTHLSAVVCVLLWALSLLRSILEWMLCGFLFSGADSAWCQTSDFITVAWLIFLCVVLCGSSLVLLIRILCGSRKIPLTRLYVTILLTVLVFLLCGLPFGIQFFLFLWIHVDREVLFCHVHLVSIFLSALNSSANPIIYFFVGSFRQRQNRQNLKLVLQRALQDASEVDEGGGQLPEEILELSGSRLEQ
PHOSPHO1 block: PubChem AID 1565 | Phosphoethanolamine/phosphocholine phosphatase (Homo sapiens), Q8TCT1 | recombinant PHOSPHO1, absorbance phosphatase assay | inhibition, % at 13.3 µM | 290,000 tested, 1.1% active; in the data active = inhibition above about 60%
MrgX1 allo act: positive allosteric modulators of MrgX1, primary screen, HEK293 cells, Fluo-4 calcium flux; B-score at 10 µM; Mas-related G-protein coupled receptor member X1 (Homo sapiens), Q96LB2; AID 588675, 2011; FDSS; stronger effect = higher value; 310,000 tested, 0.63% active;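 active = plate-corrected calcium response at least 3 library SD above typical, normal starting fluorescence, not activating the receptor alone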;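 note: compound read alongside a low EC10 to EC30 dose of BAM8-22 agonist; peak minus trough fluorescence over baseline measured at the second addition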
MrgX1 ag: agonists of human MrgX1 receptor, primary screen, HEK293 cells, Fluo-4 calcium flux. Fluo-4 calcium fluorescence, agonist mode; stronger effect = higher value. Mas-related G-protein coupled receptor member X1 (Homo sapiens), Q96LB2. 310,000 tested, 0.44% active. AID 588627, 2011. B-score at 10 µM;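 active = calcium response B-score plate-corrected fluorescence ratio at least 3 library SD, with starting fluorescence B-score inside 5 SD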
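Material – MrgX1-expressing HEK293 cells · Input – 15,000 cells seeded per well · Dosing – compound as first of three additions · Times – overnight seeding, then 1 h dark dye loading · Measured by – kinetic Fluo-4 NW fluorescence of intracellular calcium · Read-out – B-scored fluorescence response ratio · Benchmarks – positive and negative control wells on each plate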
RGS4 inh: RGS4 inhibitors, primary screen, cell-based, HEK293 M3R inducible RGS4, calcium flux | Fluo-4 calcium flux; stronger effect = higher value; triggered by carbachol at its EC20 | B-score at 10 µM | 310,000 tested, 0.45% active;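 active = B-score, a plate-corrected calcium signal, over three deviations above library mean, with baseline fluorescence within five deviations of library mean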;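 note: RGS4 expression induced by doxycycline in cells with stable M3 receptor; B-score is computed from the integrated fluorescence ratio over baseline after carbachol; higher B-score means a larger calcium signal and so more RGS4 inhibition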
Target sequence (P49798 whole entry, looked up): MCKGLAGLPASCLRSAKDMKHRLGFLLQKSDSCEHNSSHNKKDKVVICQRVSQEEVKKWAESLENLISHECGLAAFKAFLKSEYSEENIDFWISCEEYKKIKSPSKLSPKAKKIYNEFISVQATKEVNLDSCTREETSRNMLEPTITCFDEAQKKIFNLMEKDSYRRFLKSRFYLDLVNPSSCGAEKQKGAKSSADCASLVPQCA
RGS4 pot: RGS4 potentiators or activators, primary screen, cell-based, HEK293 M3R inducible RGS4, calcium flux; B-score at 10 µM; carbachol calcium flux Fluo4; stronger effect = lower value; 310,000 tested, 0.92% active;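 active = B-score of the integrated calcium signal more than 4 SD below the library mean, with starting fluorescence not abnormally high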;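 note: negative B-score means reduced calcium response which marks RGS4 activation or potentiation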
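System – HEK293 FlpIn-TREx cells, stable M3R, doxycycline-inducible RGS4 · Reagent – ECmax carbachol challenge · Times – compound preincubation 20 min at room temperature before agonist · Technique – Fluo4 fluorescence kinetic imaging of calcium · Measure – B score of integrated Fluo4 ratio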
Starred values were filed as active, the others as inactive; i = inactive; / = not tested or not shown.

SMILES | MrgX1 antagonist | PHOSPHO1 block | MrgX1 allo act | MrgX1 ag | RGS4 inh | RGS4 pot
O=C1NC(NS(=O)(=O)c2ccc(Cl)cc2)(C(F)(F)F)C(=O)N1c1ccccc1 (stereo not drawn) | i | -6.9 | i | i | i | i
C(=N\Nc1ccccc1)/c1nc2ccccc2s1 | i | 25.4 | i | i | i | i
S=c1c2c(nc3nc[nH]n13)CCC2 | i | 92.7* | i | i | i | i
COc1ccc(OC)c(NC(=O)Cc2coc3ccc(C)cc23)c1 | i | -44.2 | i | i | i | i
Cc1ccc(/C=N/c2sc3c(c2C#N)CCCCC3)o1 | i | 61.0* | i | i | i | i
CC1(C)Cc2c(cnn2-c2ccc(F)cc2)C(NC(=O)c2ccc(=O)oc2)C1 (stereo not drawn) | i | 61.0* | i | i | i | i
CN(CC(=O)Nc1ccccc1Cl)C(=O)COC(=O)c1nc(Cl)c(Cl)c(Cl)c1Cl | i | 9.4 | i | i | i | i
CC(C)(C)C1=Nn2c(nnc2-c2n[nH]c3c2CCC3)SC1 | i | 68.3* | i | i | / | /
CC1=C(C(=O)Nc2cccnc2)C(c2cccnc2)n2nc(-c3cccs3)nc2N1 (stereo not drawn) | i | 62.3* | i | i | i | i
Cc1ccc2c(c1)N(C(=O)CSc1nncn1C)C(C)(C)c1ssc(=S)c1-2 | i | 53.3 | i | i | i | -8.71*
O=C(COC(=O)CCc1c[nH]c2ccccc12)NC(c1ccccc1)c1ccccc1 | i | -13.9 | i | i | i | i
CC(CCN1CCN(c2ccccc2)CC1)c1ccccc1 (stereo not drawn) | i | 2.8 | i | i | i | i
Cc1ccc(C(=O)/C=C/c2ccc(Br)cc2)o1 | i | 22.4 | i | i | i | i
CCc1c(C)nc2cc(-c3ccc(Cl)cc3)[nH]n2c1=O | i | -22.9 | i | i | i | i
Cc1cc(N/N=C/c2cccc(Cl)c2)nc(NCc2ccccc2)n1 | i | -2.0 | i | i | i | -7.67*
COc1ccc(N2C(=O)C(Cl)=C(Nc3ccccc3O)C2=O)cc1 | i | 69.5* | i | i | i | i
Cc1cccn2c(=O)c3cc(C(=O)NC4CCCC4)c(=N)n(CCc4ccccc4)c3nc12 | i | 46.2 | i | i | i | -8.07*
CNC(=S)NCc1ccc2[nH]c(C)cc2c1 | i | -6.8 | i | i | i | i
CCOC(=O)/C(=C/Nc1ccc(F)cc1)[N+](=O)[O-] | i | 21.9 | i | i | i | i
C=CCn1c(-c2cc(OC)cc(OC)c2)n[nH]c1=S | i | 97.1* | i | i | i | i
O=C(NCC1CCCO1)c1sc(=S)n2c1[nH]c(=O)c1ccc(C(=O)N3CCCCC3)cc12 (stereo not drawn) | i | 51.0 | i | i | i | i
CCOC(=O)c1c(C)[nH]c(C)c1C(=O)CSc1nnc(-c2ccncc2)n1Cc1ccccc1 | i | 55.6 | i | i | i | i
COc1ccc(C(=O)/C=C/c2ccc(O)cc2)cc1 | i | 15.8 | i | i | i | i
CCOC(=O)NN=C1CN(S(=O)(=O)c2ccc(C)cc2)C1 | i | -35.9 | i | i | i | i
c1ccc(CCCNc2ncccn2)cc1 | i | -32.2 | i | i | i | i
SMILES | MrgX1 antagonist | PHOSPHO1 block | MrgX1 allo act | MrgX1 ag | RGS4 inh | RGS4 pot
N#CC(=C1Nc2ccccc2N1)S(=O)(=O)c1ccccc1 | i | 34.2 | i | i | i | i
Cc1cc(C)c2nc3s/c(=C/c4ccccc4)c(=O)n3c2c1 | / | 92.7* | / | / | / | /
O=[N+]([O-])c1cccc(-c2nc(-c3cccs3)c(-c3cccs3)[nH]2)c1 | i | 46.1 | i | i | i | i
O=C(NNC(=O)C1CCCCC1)c1ccncc1 | i | 36.2 | i | i | i | i
CCOC(=O)N1CCN(Cc2cc(=O)oc3cc4c(cc23)CCC4)CC1 | i | -6.8 | i | 33* | i | i
COc1ccc(C(=O)N/N=C/c2cc3ccccc3[nH]c2=S)cc1 | i | 91.3* | i | i | i | i
O=C(CN1C(=O)S/C(=C\c2cc(Cl)c(O)c(Cl)c2)C1=O)Nc1ccccc1 | i | 9.7 | i | 27.3* | i | i
COc1ccc(OC)c2c1C(=O)c1ccccc1C2=O | i | 95.1* | i | i | i | i
Cc1cccc(C)c1-n1cccc1/C=C1/C(=N)N2C(=NC1=O)SN=C2S(C)(=O)=O | i | -3.7 | i | i | i | -7.86*
Cc1ccc(NC(=O)NNC(=O)C2CCN(Cc3ccc(F)cc3Cl)CC2)cc1 | i | 28.1 | i | i | i | i
CCOC(=O)c1ccc2c(c1)n(CC)c(/C=C/N(C)c1ccccc1)[n+]2CC | -4.97* | -27.0 | i | i | i | i
COC(=O)CCCC(=O)N1CCC(CCC(=O)NCc2ccc(F)cc2)CC1 | i | 24.1 | i | i | i | i
Cc1cc[n+](C(C)C(=O)c2ccc(-c3ccccc3)cc2)cc1 (stereo not drawn) | i | 5.4 | i | i | i | -9.36*
O=C1CSC(c2ccccc2Br)N1c1ccc(Cl)cn1 (stereo not drawn) | i | -15.8 | i | i | i | -7.01*
CCOc1ccc(S(=O)(=O)N2CCCC(C(=O)NCc3ccncc3)C2)cc1 (stereo not drawn) | i | 36.0 | i | i | i | i
CCOC(=O)CSc1nc2c(sc(=S)n2-c2ccccc2OC)c(=O)n1Cc1ccco1 | i | 15.4 | i | 39.7* | i | i
CC(=O)NCC(=O)NC1CC(C)(C)Cc2c1cnn2-c1ccccc1 (stereo not drawn) | i | 12.8 | i | i | i | i
CCOC(=O)c1cnc(SC)nc1Oc1cccc(NS(=O)(=O)c2ccccc2)c1 | i | -4.1 | i | i | i | i
Cc1ccc(CNC(=O)c2ccc(CN3CCOCC3)cc2)cc1 | i | 83.5* | i | i | i | i
Cc1nnc(SCCOC(N)=O)n1C | / | 15.6 | / | / | i | i
